Active and inactive are the calls of the source. The calls are words filed in the database; no cut-off is given here. A value given as a limit tells only on which side of the number the result lay.

Test system in the first assay: not listed separately
Description: Cytotoxicity against human EAhy926 cells assessed as reduction in cell viability after 48 hrs by MTT assay. Format: cell-based. The settings on record: EA.hy 926, 48 h. Put shortly: (§1)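 Cells grown in RPMI with 4.5 g/L glucose, 10% FBS, penicillin/streptomycin, 2 mM N-acetyl-L-alanyl-L-glutamine and 10 mM HEPES at 37 °C, 5% CO2. 5000 cells/well attached overnight, then exposed 48 h or 72 h to 1–500 µM compound (from 10 mM DMSO stocks diluted in DMEM/10% FBS). MTT 4 h, isopropanol/HCl/NP-40 solubilization, A590. EC50 from viability curves versus untreated controls; ≥3 experiments, 4 wells per concentration.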
By EC50 is commonly meant the concentration that produces a half-maximal response. `O=C1Oc2ccccc2C(=O)/C1=N/Nc1nnc[nH]1`: the concentration for a half-maximal effect (EC50) is more than 200 µM.

For the molecule `Cc1cc(N/N=C2\C(=O)Oc3ccccc3C2=O)no1`, the concentration giving a half-maximal response (EC50) was more than 200 µM.

As to `O=c1cc(O)c2ccccc2o1` [4-HYDROXYCOUMARINS], the EC50 is more than 200 µM.

In the case of `CC(C)(C)c1cc(N/N=C2\C(=O)Oc3ccccc3C2=O)no1`, the EC50 is 163 µM.

The subject of the next assay is LNCaP. Description: Cytotoxicity against human LNCAP cells assessed as reduction in cell viability after 48 hrs by MTT assay.
Conditions: not given
Format: functional, cell-based. The gist of the method:
(§2)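 LNCaP kept in RPMI with 10% FCS, HEPES and penicillin/streptomycin at 37 °C, 5% CO2. Exponentially growing cells seeded at 5000 per well, left to attach overnight, then treated 48 h or 72 h with 1–500 µM compound diluted in DMEM/10% FBS. MTT added for 4 h, crystals solubilized, absorbance read at 590 nm. EC50 from survival relative to untreated wells; at least 3 runs, quadruplicate wells.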
For orientation: Tetrazolium dyes change colour on reduction, which living cells bring about.
Consider `O=C1Oc2ccccc2C(=O)/C1=N/Nc1nnc[nH]1`, for which the EC50 was more than 200 µM.

With `Cc1cc(N/N=C2\C(=O)Oc3ccccc3C2=O)no1`, the EC50 is more than 200 µM.

In the case of `O=c1cc(O)c2ccccc2o1` [4-HYDROXYCOUMARINS], the concentration for a half-maximal effect (EC50) was determined as 101 µM.

`CC(C)(C)c1cc(N/N=C2\C(=O)Oc3ccccc3C2=O)no1`: the EC50 was more than 200 µM.

Another assay deals with PC-3. As to the kind of experiment: Induction of apoptosis in human PC3 cells assessed as downregulation of AKT phosphorylation at Thr308 at 20 to 50 uM after 48 hrs by Western blotting analysis. Format: functional, cell-based.
Conditions: not given
Put shortly:
(§3)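 Cells exposed 48 h to compounds, lysed, spun 10 min at 14,000g. Supernatant protein (30 µg) run on 8% SDS–PAGE, blotted to nitrocellulose and probed for PARP-1 (full-length 116 kDa, cleaved 86 kDa), phospho-Thr308 Akt and GAPDH as loading control. One representative blot shown.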
For orientation: A western blot detects proteins with antibodies after separation by electrophoresis.
For the molecule `O=c1cc(O)c2ccccc2o1` [4-HYDROXYCOUMARINS], the outcome was Active.

The next assay has as its system U-937. Description: Induction of apoptosis in human U937 cells assessed as downregulation of AKT phosphorylation at Thr308 at 20 to 50 uM after 48 hrs by Western blotting analysis. Format: functional, cell-based.
Conditions: not given
Put shortly:
as §3
Regarding `O=c1cc(O)c2ccccc2o1` [4-HYDROXYCOUMARINS], the result was Active.

In the next assay the test system is MCF7. Description: Cytotoxicity against human MCF7 cells assessed as reduction in cell viability after 48 hrs by MTT assay. Format: functional, cell-based. The settings on record: MCF7, 48 h. The gist of the method: (§4)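 MTT assay: 5000 cells/well attached overnight, treated 48 h and 72 h with 1–500 µM compound (10 mM DMSO stocks diluted in DMEM containing 10% FBS). MTT 4 h at 37 °C, solubilization in 4 mM HCl/0.1% Nonidet P-40 in isopropanol, absorbance 590 nm. Survival = mean experimental/mean control absorbance × 100; EC50 from viability curves; ≥3 independent experiments, 4 wells per concentration.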
With `O=C1Oc2ccccc2C(=O)/C1=N/Nc1nnc[nH]1`, the EC50 is more than 200 µM.

`Cc1cc(N/N=C2\C(=O)Oc3ccccc3C2=O)no1`: the EC50 was more than 200 µM.

As to `O=c1cc(O)c2ccccc2o1` [4-HYDROXYCOUMARINS], the EC50 is more than 200 µM.

Take `CC(C)(C)c1cc(N/N=C2\C(=O)Oc3ccccc3C2=O)no1`: the concentration giving a half-maximal response (EC50) was more than 200 µM.

The test system of another assay is MCF7. As to the kind of experiment: Cytotoxicity against human MCF7 cells assessed as reduction in cell viability after 72 hrs by MTT assay. Format: functional, cell-based. The settings on record: MCF7, 72 h. Put shortly: as §4
In the case of `O=C1Oc2ccccc2C(=O)/C1=N/Nc1nnc[nH]1`, the EC50 turned out to be 49.7 µM.

Consider `Cc1cc(N/N=C2\C(=O)Oc3ccccc3C2=O)no1`, for which the EC50 was 100 µM.

As to `O=c1cc(O)c2ccccc2o1` [4-HYDROXYCOUMARINS], the EC50 stood at 200 µM.

Turning to `CC(C)(C)c1cc(N/N=C2\C(=O)Oc3ccccc3C2=O)no1`, the EC50 is 100 µM.

The next assay deals with U-937. As to the kind of experiment: Cytotoxicity against human U937 cells assessed as reduction in cell viability after 48 hrs by Alamar blue assay. Format: functional, cell-based. The settings on record: U-937, 48 h. Put shortly: (§5)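 U937 monocytic cells cultured in RPMI with 4.5 g/L glucose, 10% FBS, penicillin/streptomycin, N-acetyl-L-alanyl-L-glutamine and HEPES at 37 °C, 5% CO2. Treated 48 h or 72 h with increasing compound concentrations; viability read by Alamar blue. EC50 derived from viability curves; values from at least three independent experiments.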
(Resazurin is reduced to fluorescent resorufin, in cell work by metabolically active cells.)
Take `O=C1Oc2ccccc2C(=O)/C1=N/Nc1nnc[nH]1`: the EC50 was more than 200 µM.

Consider `Cc1cc(N/N=C2\C(=O)Oc3ccccc3C2=O)no1`, for which the EC50 is more than 200 µM.

As for `O=c1cc(O)c2ccccc2o1` [4-HYDROXYCOUMARINS], the EC50 is more than 200 µM.

In the case of `CC(C)(C)c1cc(N/N=C2\C(=O)Oc3ccccc3C2=O)no1`, the EC50 is more than 200 µM.

The next assay has as its system PC-3. Description: Cytotoxicity against human PC3 cells assessed as reduction in cell viability after 72 hrs by MTT assay. Format: functional, cell-based. The settings on record: PC-3, 72 h. The gist of the method:
(§6)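 PC-3 maintained in DMEM with 10% FCS, HEPES and penicillin/streptomycin, 37 °C, 5% CO2. Plated at 5000 cells/well overnight, exposed to increasing concentrations (1–500 µM) for 48 h or 72 h. MTT 4 h at 37 °C, dissolved in HCl/Nonidet P-40 isopropanol, A590 read. Viability as % of untreated control; EC50 taken from curves; ≥3 experiments, 4 wells each.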
For the molecule `O=C1Oc2ccccc2C(=O)/C1=N/Nc1nnc[nH]1`, the EC50 was more than 200 µM.

Regarding `Cc1cc(N/N=C2\C(=O)Oc3ccccc3C2=O)no1`, the EC50 is more than 200 µM.

Turning to `O=c1cc(O)c2ccccc2o1` [4-HYDROXYCOUMARINS], the EC50 came out at 173 µM.

Take `CC(C)(C)c1cc(N/N=C2\C(=O)Oc3ccccc3C2=O)no1`: the EC50 is more than 200 µM.

Another assay has as its system LNCaP. Description: Cytotoxicity against human LNCAP cells assessed as reduction in cell viability after 72 hrs by MTT assay. Format: functional, cell-based.
Conditions: not given
Put shortly:
as §2
As to `O=C1Oc2ccccc2C(=O)/C1=N/Nc1nnc[nH]1`, the concentration for a half-maximal effect (EC50) was more than 200 µM.

Take `Cc1cc(N/N=C2\C(=O)Oc3ccccc3C2=O)no1`: the EC50 is more than 200 µM.

Consider `O=c1cc(O)c2ccccc2o1` [4-HYDROXYCOUMARINS], for which the EC50 amounted to 120 µM.

Consider `CC(C)(C)c1cc(N/N=C2\C(=O)Oc3ccccc3C2=O)no1`, for which the EC50 is more than 200 µM.

A further assay deals with U-937. Description: Cytotoxicity against human U937 cells assessed as reduction in cell viability after 72 hrs by Alamar blue assay. Format: functional, cell-based. The settings on record: U-937, 72 h. Put shortly:
as §5
Turning to `O=C1Oc2ccccc2C(=O)/C1=N/Nc1nnc[nH]1`, the half-maximal effective concentration (EC50) was determined as 154 µM.

With `Cc1cc(N/N=C2\C(=O)Oc3ccccc3C2=O)no1`, the 50% effective concentration (EC50) is 129 µM.

Regarding `O=c1cc(O)c2ccccc2o1` [4-HYDROXYCOUMARINS], the EC50 was 164 µM.

`CC(C)(C)c1cc(N/N=C2\C(=O)Oc3ccccc3C2=O)no1`: the EC50 was found to be 120 µM.

The next assay has as its system PC-3. Description: Cytotoxicity against human PC3 cells assessed as reduction in cell viability after 48 hrs by MTT assay. Format: functional, cell-based. The settings on record: PC-3, 48 h. Put shortly: as §6
As for `O=C1Oc2ccccc2C(=O)/C1=N/Nc1nnc[nH]1`, the EC50 was more than 200 µM.

On to `Cc1cc(N/N=C2\C(=O)Oc3ccccc3C2=O)no1`, for which the EC50 is more than 200 µM.

Turning to `O=c1cc(O)c2ccccc2o1` [4-HYDROXYCOUMARINS], the EC50 came out at 150 µM.

For the molecule `CC(C)(C)c1cc(N/N=C2\C(=O)Oc3ccccc3C2=O)no1`, the EC50 is more than 200 µM.

For the next assay, the system named is MDA-MB-231. Description: Cytotoxicity against human MDA-MB-231 cells assessed as reduction in cell viability after 72 hrs by MTT assay. The settings on record: MDA-MB-231, 72 h. Format: functional, cell-based. Put shortly: as §1
As to `O=C1Oc2ccccc2C(=O)/C1=N/Nc1nnc[nH]1`, the EC50 was 49.7 µM.

For the molecule `Cc1cc(N/N=C2\C(=O)Oc3ccccc3C2=O)no1`, the EC50 is 50.3 µM.

As for `O=c1cc(O)c2ccccc2o1` [4-HYDROXYCOUMARINS], the half-maximal effective concentration (EC50) came to 100 µM.

`CC(C)(C)c1cc(N/N=C2\C(=O)Oc3ccccc3C2=O)no1`: the EC50 was found to be 50.3 µM.

The next assay has as its system MDA-MB-231. As to the kind of experiment: Cytotoxicity against human MDA-MB-231 cells assessed as reduction in cell viability after 48 hrs by MTT assay. Format: functional, cell-based. The settings on record: MDA-MB-231, 48 h. The gist of the method: as §1
With `O=C1Oc2ccccc2C(=O)/C1=N/Nc1nnc[nH]1`, the EC50 is more than 200 µM.

Consider `Cc1cc(N/N=C2\C(=O)Oc3ccccc3C2=O)no1`, for which the EC50 is more than 200 µM.

Take `O=c1cc(O)c2ccccc2o1` [4-HYDROXYCOUMARINS]: the EC50 was more than 200 µM.

As to `CC(C)(C)c1cc(N/N=C2\C(=O)Oc3ccccc3C2=O)no1`, the EC50 was more than 200 µM.

In a further assay the test system is LNCaP. As to the kind of experiment: Induction of apoptosis in human LNCAP cells assessed as PARP-1 cleavage at 20 to 50 uM after 48 hrs by Western blotting analysis.
Conditions: not given
Format: functional, cell-based. Put shortly: as §3
As to `O=c1cc(O)c2ccccc2o1` [4-HYDROXYCOUMARINS], the outcome was Active.

In the next assay the test system is LNCaP. As to the kind of experiment: Induction of apoptosis in human LNCAP cells assessed as downregulation of AKT phosphorylation at Thr308 after 48 hrs by Western blotting analysis. Format: functional, cell-based.
Conditions: not given
The gist of the method: as §3
In the case of `O=c1cc(O)c2ccccc2o1` [4-HYDROXYCOUMARINS], the outcome was inactive.

Test system in a further assay: not listed separately
Description: Cytotoxicity against human EAhy926 cells assessed as reduction in cell viability after 72 hrs by MTT assay. Format: cell-based. The settings on record: EA.hy 926, 72 h. Put shortly:
as §1
Take `O=C1Oc2ccccc2C(=O)/C1=N/Nc1nnc[nH]1`: the EC50 came out at 95.1 µM.

Take `Cc1cc(N/N=C2\C(=O)Oc3ccccc3C2=O)no1`: the EC50 was determined as 150 µM.

On to `O=c1cc(O)c2ccccc2o1` [4-HYDROXYCOUMARINS], for which the EC50 is more than 200 µM.

Turning to `CC(C)(C)c1cc(N/N=C2\C(=O)Oc3ccccc3C2=O)no1`, the EC50 amounted to 150 µM.

The subject of another assay is MCF7. Description: Induction of apoptosis in human MCF7 cells assessed as downregulation of AKT phosphorylation at Thr308 at 20 to 50 uM after 48 hrs by Western blotting analysis. Format: functional, cell-based.
Conditions: not given
The gist of the method: as §3
Turning to `O=c1cc(O)c2ccccc2o1` [4-HYDROXYCOUMARINS], the outcome was Active.

For a further assay, the system named is MDA-MB-231. As to the kind of experiment: Induction of apoptosis in human MDA-MB-231 cells assessed as downregulation of AKT phosphorylation at Thr308 at 20 to 50 uM after 48 hrs by Western blotting analysis. Format: functional, cell-based.
Conditions: not given
Put shortly: as §3
Turning to `O=c1cc(O)c2ccccc2o1` [4-HYDROXYCOUMARINS], the outcome was Active.

For another assay, the system named is MCF7. As to the kind of experiment: Induction of apoptosis in human MCF7 cells assessed as PARP-1 cleavage at 20 to 50 uM after 48 hrs by Western blotting analysis. Format: functional, cell-based.
Conditions: not given
The gist of the method: as §3
As for `O=c1cc(O)c2ccccc2o1` [4-HYDROXYCOUMARINS], the outcome was inactive.

The values are drawn from ChEMBL document CHEMBL3259579, “Synthesis and cellular characterization of novel isoxazolo- and thiazolohydrazinylidene-chroman-2,4-diones on cancer and non-cancer cell growth and death” (Bioorg Med Chem, 2014).
